Reference: ChEMBL document CHEMBL4251600, “Bioactive products from singlet oxygen photooxygenation of cannabinoids” (Eur J Med Chem, 2018)
≈ marks a conversion by molar mass, not a printed value. Calls of active or inactive are those of the source. The rule behind the calls is not given here.

Key:
Leishmania donovani = assay: Antileishmanial activity against Leishmania donovani promastigotes incubated for 48 hrs by alamar blue assay; type: functional, organism-based
Pichia kudriavzevii = assay: Antifungal activity against Candida krusei by modified CLSI based method; type: functional, organism-based
Nakaseomyces glabratus = assay: Antifungal activity against Candida glabrata by modified CLSI based method; type: functional, organism-based
Staphylococcus aureus [1] = assay: Antimicrobial activity against methicillin-resistant Staphylococcus aureus by modified CLSI based method; type: functional, organism-based
Staphylococcus aureus [2] = assay: Antimicrobial activity against Staphylococcus aureus by modified CLSI based method; type: functional, organism-based
Cryptococcus neoformans = assay: Antifungal activity against Cryptococcus neoformans by alamar blue assay; type: functional, organism-based
Cannabinoid receptor 2 [3] = molecular target: T1, Cannabinoid receptor 2 (Homo sapiens, UniProt P34972); assay: Displacement of [3H]CP-55,940 from recombinant human full length CB2 receptor expressed in HEK293 cell membranes after 90 mins by topcount method
Cannabinoid receptor 1 [4] = molecular target: T2, Cannabinoid receptor 1 (Homo sapiens, UniProt P21554); assay: Agonist activity at recombinant human full length CB1 receptor expressed in HEK293 cell membranes after 2 hrs by [35S]GTP-gammaS binding assay; type: functional
Procedure, shortened: (§1)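 Membranes (20 µg/well) from HEK293 cells stably transfected with human CB1 or CB2 cDNA were incubated with test compound and 0.5 nM [35S]-GTP-γS. Buffer: 50 mM Tris-HCl, 0.2 mM EGTA, 9 mM MgCl2, 150 mM NaCl, 50 µM GDP, 1.4 mg/ml BSA. Incubation ran 2 h at 30°C and was stopped by vacuum filtration through GF/B filters with cold Tris-HCl. Nonspecific binding was taken with 40 µM GTP-γS.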

Cannabinoid receptor 1 [5] = molecular target: T2, Cannabinoid receptor 1; assay: Displacement of [3H]CP-55,940 from recombinant human full length CB1 receptor expressed in HEK293 cell membranes after 90 mins by topcount method
Cannabinoid receptor 2 [6] = molecular target: T1, Cannabinoid receptor 2; assay: Agonist activity at recombinant human full length CB2 receptor expressed in HEK293 cell membranes after 2 hrs by [35S]GTP-gammaS binding assay; type: functional; procedure, shortened: as §1
Plasmodium falciparum [7] = assay: Antiplasmodial activity against chloroquine-resistant Plasmodium falciparum W2 infected in red blood cells incubated for 72 hrs by parasite LDH release based colorimetric assay; type: functional, organism-based; details: W2, 72 h
BT-549 = assay: Anticancer activity against human BT549 cells assessed as cell growth inhibition incubated for 48 hrs by neutral red dye based assay; type: functional; details: BT-549, 48 h
Vero = assay: Cytotoxicity against African green monkey Vero cells assessed as cell growth inhibition incubated for 48 hrs by neutral red dye based assay; details: Chlorocebus sabaeus
Plasmodium falciparum [8] = assay: Antiplasmodial activity against chloroquine-sensitive Plasmodium falciparum D6 infected in red blood cells incubated for 72 hrs by parasite LDH release based colorimetric assay; type: functional, organism-based; details: D6, 72 h
LLC-PK1 = assay: Cytotoxicity against pig LLC-PK1 cells assessed as cell growth inhibition incubated for 48 hrs by neutral red dye based assay; design: species or system Sus scrofa; details: Sus scrofa, LLC-PK1, 48 h; read-out: IC50
SK-OV-3 = assay: Anticancer activity against human SKOV3 cells assessed as cell growth inhibition incubated for 48 hrs by neutral red dye based assay; type: functional; details: SK-OV-3, 48 h
KB = assay: Anticancer activity against human KB cells assessed as cell growth inhibition incubated for 48 hrs by neutral red dye based assay; type: functional
SK-MEL = assay: Anticancer activity against human SK-MEL cells assessed as cell growth inhibition up to 10 ug/ml incubated for 48 hrs by neutral red dye based assay; type: functional
Cannabinoid receptor 2 [9] = molecular target: T1, Cannabinoid receptor 2; assay: Agonist activity at recombinant human full length CB2 receptor expressed in HEK293 cell membranes at 100 uM after 2 hrs by [35S]GTP-gammaS binding assay relative to CP-55,940; type: functional
Cannabinoid receptor 1 [10] = molecular target: T2, Cannabinoid receptor 1; assay: Agonist activity at recombinant human full length CB1 receptor expressed in HEK293 cell membranes at 100 uM after 2 hrs by [35S]GTP-gammaS binding assay relative to CP-55,940; type: functional
[11] = Leishmania donovani, 48 h, read-out: IC50
[12] = Leishmania donovani, 48 h, read-out: IC90
[13] = Staphylococcus aureus, read-out: IC50

T1 sequence (P34972 whole entry): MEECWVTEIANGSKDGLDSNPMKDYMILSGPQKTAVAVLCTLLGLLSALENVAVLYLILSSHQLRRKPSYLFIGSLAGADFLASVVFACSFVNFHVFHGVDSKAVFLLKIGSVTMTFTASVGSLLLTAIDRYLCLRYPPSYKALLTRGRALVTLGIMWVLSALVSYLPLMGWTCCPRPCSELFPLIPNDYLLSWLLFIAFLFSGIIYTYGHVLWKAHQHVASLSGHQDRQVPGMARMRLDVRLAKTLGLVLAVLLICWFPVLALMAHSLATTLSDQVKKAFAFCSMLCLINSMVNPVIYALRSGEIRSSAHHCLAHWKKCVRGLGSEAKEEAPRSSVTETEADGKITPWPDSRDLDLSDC
T2 sequence (P21554 whole entry): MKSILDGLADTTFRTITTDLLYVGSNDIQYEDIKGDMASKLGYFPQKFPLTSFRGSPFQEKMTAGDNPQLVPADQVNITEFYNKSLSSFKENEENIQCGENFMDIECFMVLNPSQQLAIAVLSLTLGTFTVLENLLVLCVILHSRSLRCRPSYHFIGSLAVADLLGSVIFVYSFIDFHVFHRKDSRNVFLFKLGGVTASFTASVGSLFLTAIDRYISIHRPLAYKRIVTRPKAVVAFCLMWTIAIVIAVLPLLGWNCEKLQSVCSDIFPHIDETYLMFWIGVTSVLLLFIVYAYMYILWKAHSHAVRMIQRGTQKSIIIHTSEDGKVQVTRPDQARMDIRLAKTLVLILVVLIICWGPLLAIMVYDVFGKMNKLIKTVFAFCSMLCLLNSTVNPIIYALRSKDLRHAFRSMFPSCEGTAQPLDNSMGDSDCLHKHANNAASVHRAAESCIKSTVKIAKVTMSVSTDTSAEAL

C=C1CC[C@@H]2[C@H](c3c(cc(CCCCC)cc3OS(=O)(=O)c3ccc(C)cc3)OC2(C)C)[C@@H]1OO
IC50 (Leishmania donovani; [11]): 3.1 µg/mL (≈ 6.19 µM)
IC90 (Leishmania donovani; [12]): 6.5 µg/mL (≈ 13 µM)

C=C1C[C@H]2C3=C(OC(C)(C)[C@@H]2CC1OO)C(=O)C(CCCCC)=CC3=O (stereo in doubt; 26) [listing 1 of 2 here]
MIC (Pichia kudriavzevii): inactive
MIC (Nakaseomyces glabratus): inactive
MIC (Staphylococcus aureus [1]): inactive

CCCCCc1cc2c(c(OS(=O)(=O)c3ccc(C)cc3)c1)[C@H]1[C@@H](CC=C(C)[C@@H]1O)C(C)(C)O2
MIC (Pichia kudriavzevii): inactive
MIC (Staphylococcus aureus [2]): inactive
MIC (Nakaseomyces glabratus): inactive
MIC (Cryptococcus neoformans): inactive
MIC (Staphylococcus aureus [1]): inactive

CCCCCc1cc(O)c2c(c1)OC(C)(C)[C@@H]1C=C[C@@](C)(O)C[C@@H]21
IC50 (Cannabinoid receptor 2 [3]): 19 nM
Ki (Cannabinoid receptor 2 [3]): 9.5 nM
IC50 (Cannabinoid receptor 1 [4]): 387 nM
Ki (Cannabinoid receptor 1 [4]): 193 nM
IC50 (Cannabinoid receptor 1 [5]): 930 nM
Ki (Cannabinoid receptor 1 [5]): 470 nM
IC50 (Cannabinoid receptor 2 [6]): 11400 nM
Ki (Cannabinoid receptor 2 [6]): 5700 nM

CCCCCc1cc(OC(C)=O)c2c(c1)OC(C)(C)[C@@H]1CC=C(C)C[C@@H]21
IC50 (Cannabinoid receptor 2 [3]): 316 nM
Ki (Cannabinoid receptor 2 [3]): 158 nM
IC50 (Cannabinoid receptor 1 [4]): 87 nM
Ki (Cannabinoid receptor 1 [4]): 43 nM
IC50 (Cannabinoid receptor 1 [5]): 88 nM
Ki (Cannabinoid receptor 1 [5]): 44 nM
IC50 (Cannabinoid receptor 2 [6]): 518 nM
Ki (Cannabinoid receptor 2 [6]): 259 nM

CCCCCC1=CC(=O)C2=C(OC(C)(C)[C@@H]3CC[C@](C)(OCC)C=C23)C1=O
IC50 (Plasmodium falciparum [7]): 0.2 µg/mL (≈ 0.537 µM)
IC50 (Leishmania donovani; [11]): 0.06 µg/mL (≈ 0.161 µM)
IC90 (Leishmania donovani; [12]): 0.13 µg/mL (≈ 0.349 µM)
IC50 (Pichia kudriavzevii): Not Active
MIC (Pichia kudriavzevii): inactive
IC50 (Cannabinoid receptor 2 [3]): 4070 nM
Ki (Cannabinoid receptor 2 [3]): 2030 nM
IC50 (Staphylococcus aureus [2]; [13]): 1.35 µg/mL (≈ 3.62 µM)
MIC (Staphylococcus aureus [2]; Staphylococcus aureus, read-out: MIC): 2.5 µg/mL (≈ 6.71 µM)
IC50 (BT-549): 4.2 µg/mL (≈ 11.3 µM)
IC50 (Nakaseomyces glabratus): Not Active
MIC (Nakaseomyces glabratus): inactive
IC50 (Cannabinoid receptor 1 [5]): 1840 nM
Ki (Cannabinoid receptor 1 [5]): 919 nM
IC50 (Vero): 4.1 µg/mL (≈ 11 µM)
IC50 (Plasmodium falciparum [8]): 0.16 µg/mL (≈ 0.43 µM)
IC50 (LLC-PK1): 2.25 µg/mL (≈ 6.04 µM)
IC50 (Cryptococcus neoformans; Cryptococcus neoformans, read-out: IC50): 0.7 µg/mL (≈ 1.88 µM)
MIC (Cryptococcus neoformans; Cryptococcus neoformans, read-out: MIC): 2.5 µg/mL (≈ 6.71 µM)
MIC (Staphylococcus aureus [1]; Staphylococcus aureus): 2.5 µg/mL (≈ 6.71 µM)
IC50 (Staphylococcus aureus [1]; [13]): 1.36 µg/mL (≈ 3.65 µM)
IC50 (SK-OV-3): 4.35 µg/mL (≈ 11.7 µM)
IC50 (KB): 5.25 µg/mL (≈ 14.1 µM)

CCCCCc1cc2c(c(OS(=O)(=O)c3ccc(C)cc3)c1)[C@@H]1[C@H](O)C(C)=CC[C@H]1C(C)(C)O2
IC50 (Cannabinoid receptor 2 [3]): 1110 nM
Ki (Cannabinoid receptor 2 [3]): 552 nM
IC50 (Cannabinoid receptor 1 [5]): 1280 nM
Ki (Cannabinoid receptor 1 [5]): 642 nM

C=C1C[C@H]2C3=C(OC(C)(C)[C@@H]2CC1OO)C(=O)C(CCCCC)=CC3=O (stereo in doubt; 26) [listing 2 of 2 here]
IC50 (Leishmania donovani): 3.1 µg/mL (≈ 8.6 µM)
IC90 (Leishmania donovani): 8 µg/mL (≈ 22.2 µM)
IC50 (Pichia kudriavzevii): 20 µg/mL (≈ 55.5 µM)
IC50 (Staphylococcus aureus [2]): 2.41 µg/mL (≈ 6.69 µM)
MIC (Staphylococcus aureus [2]): 5 µg/mL (≈ 13.9 µM)
IC50 (SK-MEL): Not Active
IC50 (LLC-PK1): 9.95 µg/mL (≈ 27.6 µM)
IC50 (Cryptococcus neoformans): 2.05 µg/mL (≈ 5.69 µM)
MIC (Cryptococcus neoformans): 5 µg/mL (≈ 13.9 µM)
IC50 (Staphylococcus aureus [1]): 15.3 µg/mL (≈ 42.4 µM)

CCCCCc1cc(O)c2c(c1)OC(C)(C)C1=C2C(O)C(C)(OC)CC1 (stereo not given)
IC50 (Leishmania donovani; [11]): 35 µg/mL (≈ 97.1 µM)
IC90 (Leishmania donovani; [12]): > 40 µg/mL
IC50 (Cannabinoid receptor 2 [3]): 599 nM
Ki (Cannabinoid receptor 2 [3]): 300 nM
Emax (Cannabinoid receptor 2 [9]): 40%
IC50 (Cannabinoid receptor 1 [5]): 1080 nM
Ki (Cannabinoid receptor 1 [5]): 538 nM
Emax (Cannabinoid receptor 1 [10]): 20%

N=C(N)c1ccc(OCCCCCOc2ccc(C(=N)N)cc2)cc1 [PENTAMIDINE]
IC90 (Leishmania donovani; [12]): 2 µg/mL (≈ 5.87 µM)

CCCCCc1cc(OC(C)=O)c2c(c1)OC(C)(C)C1=C2C(O)C(C)(O)CC1 (stereo not given)
IC50 (Plasmodium falciparum [7]): 3.2 µg/mL (≈ 8.24 µM)
IC50 (Plasmodium falciparum [8]): 4.5 µg/mL (≈ 11.6 µM)

C=C1C[C@H]2C3=C(OC(C)(C)[C@@H]2CC1OO)C(=O)C(CCCCC)=CC3=O (stereo in doubt; 25)
MIC (Pichia kudriavzevii): inactive
MIC (Nakaseomyces glabratus): inactive

C=C1C[C@H]2c3c(cc(CCCCC)cc3OS(=O)(=O)c3ccc(C)cc3)OC(C)(C)[C@@H]2CC1OO (stereo not given in full)
IC50 (Cannabinoid receptor 2 [3]): 2060 nM
Ki (Cannabinoid receptor 2 [3]): 1030 nM
IC50 (Cannabinoid receptor 1 [5]): 5700 nM
Ki (Cannabinoid receptor 1 [5]): 2850 nM
